The subject of data set [1] is V79. The data set is described as follows: Ratio drug uptake in chinese hamster V79 379A cells in hypoxic to oxic condition assessed as accumulation of fluorescent N-Oxide Benzo[b]xanthene [2,1-c]naphthalimide metabolites at 10^-4 M after 4.5 hrs by fluorescent microscopic analysis. Format: ADME, cell-based, Cricetulus griseus. Conditions: 100 µM; call rule not given here. In a few lines: (§1)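 Hypoxic/oxic fluorescence ratio in V79 379A suspension cultures (MEM, 7.5% FCS). Cells given 10^-4 M compound (DMSO ≤1% final) at 37 °C under N2 + 5% CO2 or air + 5% CO2. Samples taken over a time course, centrifuged, PBS-washed and resuspended. Fluorescence read by microplate reader ("fluorescence scan ascent"); ratio taken at about 4.5 h.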

In a further data set the test system is Nucleic Acid. The data set is described as follows: Binding affinity to calf thymus DNA assessed as binding constant. Format: nucleic-acid assay. Conditions: Bos taurus. Put shortly:
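Fluorescence titration: compound at 10 × 10^-6 M in 20 mM Tris–HCl pH 7.5 at room temperature, with calf thymus DNA added in rising amounts (0–400 × 10^-6 M). Excitation 460 nm; emission spectra recorded.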

The subject of data set [2] is V79. The data set can be described thus: Drug uptake in hypoxic-chinese hamster V79 379A cells assessed as accumulation of fluorescent N-Oxide Benzo[k,l]thioxanthene-3,4-naphthalimide metabolites at 10^-4 M after 4.5 hrs by fluorescent microscopic analysis. Format: ADME, cell-based, Cricetulus griseus. Conditions: 100 µM. In a few lines: (§2)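 V79 379A cells grown as suspension cultures in Eagle's MEM (suspension-modified, Earle's salts) with 7.5% fetal calf serum. Compound added at 10^-4 M, DMSO 1% final or less. Incubated 4.5 h at 37 °C under nitrogen + 5% CO2 (hypoxic) or air + 5% CO2 (oxic). Cells centrifuged, PBS-washed, resuspended in PBS, then imaged by fluorescence microscopy, excitation 410 nm, 1000×.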

The subject of data set [3] is V79. The data set can be described thus: Drug uptake in oxic-chinese hamster V79 379A cells assessed as accumulation of fluorescent N-Oxide Benzo[k,l]thioxanthene-3,4-naphthalimide metabolite at 10^-4 M after 4.5 hrs by fluorescent microscopic analysis. Conditions: 100 µM. Format: ADME, cell-based, Cricetulus griseus. Put shortly: as §2
The subject of data set [4] is V79. The data set is described as follows: Ratio drug uptake in chinese hamster V79 379A cells in hypoxic to oxic condition assessed as accumulation of fluorescent N-Oxide Benzo[k,l]thioxanthene-3,4-naphthalimide metabolites at 10^-4 M after 4.5 hrs by fluorescent microscopic analysis. Conditions: 100 µM. Format: ADME, cell-based, Cricetulus griseus. In a few lines:
as §1

In data set [5] the test system is V79. The data set can be described thus: Ratio drug uptake in chinese hamster V79 379A cells in hypoxic to oxic condition assessed as accumulation of fluorescent N-Oxide Benzo[k,l]xanthene-3,4-naphthalimide metabolites at 10^-4 M after 4.5 hrs by fluorescent microscopic analysis. The class given is ADME, cell-based, Cricetulus griseus. Conditions: 100 µM. In a few lines:
as §1

For data set [6], the system named is V79. The data set can be described thus: Drug uptake in hypoxic-chinese hamster V79 379A cells assessed as accumulation of fluorescent N-Oxide 3-nitro-1,8-naphthalimide metabolites at 10^-4 M after 4.5 hrs by fluorescent microscopic analysis. The class given is ADME, cell-based, Cricetulus griseus. Conditions: 100 µM. Put shortly:
as §2

Data set [7] deals with V79. The data set is described as follows: Ratio drug uptake in chinese hamster V79 379A cells in hypoxic to oxic condition assessed as accumulation of fluorescent N-Oxide 3-nitro-1,8-naphthalimide metabolites at 10^-4 M after 4.5 hrs by fluorescent microscopic analysis. Conditions: 100 µM. Format: ADME, cell-based, Cricetulus griseus. Put shortly:
as §1

Data set [8] deals with V79. The data set is described as follows: Drug uptake in oxic-chinese hamster V79 379A cells assessed as accumulation of fluorescent N-Oxide 3-nitro-1,8-naphthalimide metabolite at 10^-4 M after 4.5 hrs by fluorescent microscopic analysis. The class given is ADME, cell-based, Cricetulus griseus. Conditions: 100 µM. Put shortly: as §2
The subject of data set [9] is V79. The data set can be described thus: Drug uptake in hypoxic-chinese hamster V79 379A cells assessed as accumulation of fluorescent N-Oxide 3-amino-1,8-naphthalimide metabolites at 10^-4 M after 4.5 hrs by fluorescent microscopic analysis. Conditions: 100 µM. Format: ADME, cell-based, Cricetulus griseus. Put shortly: as §2
Data set [10] has as its system V79. The data set can be described thus: Drug uptake in oxic-chinese hamster V79 379A cells assessed as accumulation of fluorescent N-Oxide 3-amino-1,8-naphthalimide metabolite at 10^-4 M after 4.5 hrs by fluorescent microscopic analysis. The class given is ADME, cell-based, Cricetulus griseus. Conditions: 100 µM. In a few lines: as §2
Data set [11] relates to V79. The data set can be described thus: Ratio drug uptake in chinese hamster V79 379A cells in hypoxic to oxic condition assessed as accumulation of fluorescent N-Oxide 3-amino-1,8-naphthalimide metabolites at 10^-4 M after 4.5 hrs by fluorescent microscopic analysis. Format: ADME, cell-based, Cricetulus griseus. Conditions: 100 µM. Put shortly:
as §1

Regarding `C[N+](C)([O-])CCN1C(=O)c2cccc3c2c(cc2c4ccccc4sc32)C1=O`, the Ratio in the data set on V79 [1] stood at 5.2.

Turning to `C[N+](C)([O-])CCn1c(=O)c2ccc3sc4ccccc4c4ccc(c1=O)c2c34`, the K with Nucleic Acid is 6.62 ×10³ /M. Besides, the Drug uptake result in the data set with V79 [2] is reported as “Active”; with V79 [3], “Not Active”. The Ratio with V79 [4] is 1.75.

As to `C[N+](C)([O-])CCn1c(=O)c2ccc3oc4ccccc4c4ccc(c1=O)c2c34`, the Ratio in the data set with V79 [5] amounted to 1.5.

Turning to `C[N+](C)([O-])CCN1C(=O)c2cccc3cc([N+](=O)[O-])cc(c23)C1=O`, the results for the Drug uptake entry in the data set on V79 [6] and with V79 [8] were “Active” and “Not Active”, respectively. Also, the Ratio in the data set with V79 [7] was 17.

As for `C[N+](C)([O-])CCN1C(=O)c2cccc3cc(N)cc(c23)C1=O`, the Drug uptake result in the data set on V79 [9] is recorded as “Active”; in the data set on V79 [10], “Not Active”. The Ratio in the data set with V79 [11] came out at 8.4.

For the molecule `CN(C)CCn1c(=O)c2ccc3sc4ccccc4c4ccc(c1=O)c2c34`, the K with Nucleic Acid was 2.9 ×10⁵ /M.

These data come from ChEMBL document CHEMBL1806430, “Novel aliphatic N-oxide of naphthalimides as fluorescent markers for hypoxic cells in solid tumor” (Eur J Med Chem, 2011).
